Laboratory results taken from ChEMBL document CHEMBL4813974 (Eur J Med Chem, 2021).
Activity calls are given as the source filed them. No cut-off for these calls is given here.

What was measured:
[1] = target: T1, Acid ceramidase (Homo sapiens) (UniProt Q13510); assay: Inhibition of human ASAH1 stably over expressed in human A-375 cell lysate using RBM14C12 fluorogenic substrate measured at 2:1 compound to substrate molar ratio at pH 4.5 by fluorescence spectrophotometry; type: subcellular
T1 sequence (whole entry): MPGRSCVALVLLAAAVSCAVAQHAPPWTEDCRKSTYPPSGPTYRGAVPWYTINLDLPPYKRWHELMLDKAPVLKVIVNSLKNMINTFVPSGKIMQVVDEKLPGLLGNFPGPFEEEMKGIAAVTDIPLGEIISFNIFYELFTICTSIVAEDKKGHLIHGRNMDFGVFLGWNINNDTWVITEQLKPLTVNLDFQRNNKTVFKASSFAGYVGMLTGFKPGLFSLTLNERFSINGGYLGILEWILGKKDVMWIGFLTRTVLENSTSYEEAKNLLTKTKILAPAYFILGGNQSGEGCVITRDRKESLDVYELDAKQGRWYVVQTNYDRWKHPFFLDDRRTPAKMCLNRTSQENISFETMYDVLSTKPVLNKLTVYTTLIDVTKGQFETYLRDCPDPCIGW

[2] = target: T2, Alkaline ceramidase 3 (Mus musculus) (UniProt Q9D099); assay: Inhibition of ACER3 in ASAH2-null mouse embryonic fibroblast lysate using RBM14C16 fluorogenic substrate measured at 1:1 substrate to compound molar ratio at pH 9 in presence of Ca2+ by fluorescence spectrophotometry; settings: MEF
T2 sequence (whole entry): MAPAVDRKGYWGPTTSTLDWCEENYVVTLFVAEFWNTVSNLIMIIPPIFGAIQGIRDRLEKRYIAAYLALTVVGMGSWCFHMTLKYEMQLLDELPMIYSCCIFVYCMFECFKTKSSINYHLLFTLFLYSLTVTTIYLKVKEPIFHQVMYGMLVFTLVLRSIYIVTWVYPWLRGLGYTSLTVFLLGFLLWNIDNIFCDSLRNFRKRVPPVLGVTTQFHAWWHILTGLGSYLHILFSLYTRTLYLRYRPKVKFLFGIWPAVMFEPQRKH

Neutral ceramidase = Neutral ceramidase (Homo sapiens, UniProt Q9NR71); assay: Inhibition of human ASAH2 stably over expressed in human A-375 cell lysate using RBM14C24 fluorogenic substrate measured at 20 uM at pH 7.5 by fluorescence spectrophotometry; type: subcellular
Neutral ceramidase, sequence (Q9NR71 whole entry): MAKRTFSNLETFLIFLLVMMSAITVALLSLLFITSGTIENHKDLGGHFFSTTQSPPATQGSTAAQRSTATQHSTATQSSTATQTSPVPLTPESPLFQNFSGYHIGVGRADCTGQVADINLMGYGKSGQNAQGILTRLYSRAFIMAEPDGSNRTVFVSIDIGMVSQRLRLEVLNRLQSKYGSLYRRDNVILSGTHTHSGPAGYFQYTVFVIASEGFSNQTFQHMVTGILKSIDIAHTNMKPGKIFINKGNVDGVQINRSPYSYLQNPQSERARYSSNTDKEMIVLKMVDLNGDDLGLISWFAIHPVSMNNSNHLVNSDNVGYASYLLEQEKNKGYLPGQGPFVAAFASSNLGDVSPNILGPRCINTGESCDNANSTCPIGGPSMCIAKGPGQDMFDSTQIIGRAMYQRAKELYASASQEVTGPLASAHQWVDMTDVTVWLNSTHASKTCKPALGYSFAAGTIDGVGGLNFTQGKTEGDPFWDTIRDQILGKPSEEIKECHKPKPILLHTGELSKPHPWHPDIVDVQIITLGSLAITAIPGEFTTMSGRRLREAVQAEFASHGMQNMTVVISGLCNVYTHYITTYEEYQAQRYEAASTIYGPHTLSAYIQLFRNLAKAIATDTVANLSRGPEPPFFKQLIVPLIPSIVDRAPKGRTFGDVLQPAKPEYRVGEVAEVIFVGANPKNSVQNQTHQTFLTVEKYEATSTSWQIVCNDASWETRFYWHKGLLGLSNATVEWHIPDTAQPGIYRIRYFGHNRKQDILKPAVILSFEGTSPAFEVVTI

[3] = target: T1, Acid ceramidase (Homo sapiens); assay: Inhibition of human ASAH1 stably over expressed in human A-375 cell lysate using RBM14C12 fluorogenic substrate measured at 1:1 compound to substrate molar ratio at pH 4.5 by fluorescence spectrophotometry; type: subcellular
[4] = target: Neutral ceramidase (Mus musculus) (UniProt Q9JHE3); assay: Inhibition of ASAH2 in wild type mouse intact embryonic fibroblast using RBM14C16 fluorogenic substrate measured at pH 7.5 incubated for 3 hrs by fluorescence spectrophotometry; settings: MEF
Neutral ceramidase (Mus musculus), sequence (Q9JHE3 whole entry): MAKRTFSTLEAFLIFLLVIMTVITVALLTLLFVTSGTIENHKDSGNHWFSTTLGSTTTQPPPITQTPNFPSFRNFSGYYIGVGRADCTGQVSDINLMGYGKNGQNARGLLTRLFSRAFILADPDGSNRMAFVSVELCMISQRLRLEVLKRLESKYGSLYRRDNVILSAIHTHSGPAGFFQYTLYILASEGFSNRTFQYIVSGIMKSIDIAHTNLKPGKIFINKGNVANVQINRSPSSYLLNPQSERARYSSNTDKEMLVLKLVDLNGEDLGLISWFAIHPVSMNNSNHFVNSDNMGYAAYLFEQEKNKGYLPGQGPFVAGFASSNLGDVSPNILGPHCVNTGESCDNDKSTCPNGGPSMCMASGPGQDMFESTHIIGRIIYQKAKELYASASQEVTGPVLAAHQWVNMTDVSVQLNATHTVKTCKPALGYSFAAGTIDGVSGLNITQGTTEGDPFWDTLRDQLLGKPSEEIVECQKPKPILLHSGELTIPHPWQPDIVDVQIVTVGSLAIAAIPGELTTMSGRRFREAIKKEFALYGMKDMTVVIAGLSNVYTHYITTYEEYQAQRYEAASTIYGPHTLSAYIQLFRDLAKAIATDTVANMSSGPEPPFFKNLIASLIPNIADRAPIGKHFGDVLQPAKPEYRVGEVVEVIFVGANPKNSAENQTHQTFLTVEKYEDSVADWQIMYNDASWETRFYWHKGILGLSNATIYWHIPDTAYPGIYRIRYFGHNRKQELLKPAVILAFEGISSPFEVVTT
Method in brief: (§1)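 Intact MEF (ASAH2-null or wild type) seeded at 2x10^4 cells/well 24 h before the assay. Then given RBM14C16 (10 μM) plus a range of compound concentrations, added together, in DMEM 10% FBS for 3 h at 37 °C. Stopped with MeOH, oxidized with NaIO4 at pH 10.6, umbelliferone fluorescence read at 355/460 nm. Normalized to SRB protein; three experiments in triplicate.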

[5] = target: T2, Alkaline ceramidase 3 (Mus musculus); assay: Inhibition of ACER3 in ASAH2-null mouse intact embryonic fibroblast using RBM14C16 fluorogenic substrate measured at pH 9 for 3 hrs by fluorescence spectrophotometry; settings: MEF; method in brief: as §1

SMILES	inhibition [1]	inhibition [2]	other results
CCCCCCCCCCCCCC[C@H](O)[C@H](C)NC(=O)c1ccc(CCCCCCC)cc1	inactive	inactive	–
CCCCCCCCCCCC/C=C/[C@H](O)[C@@H](C)NC(=O)CBr	inactive	inactive	–
CCCCCCCCCCCC/C=C/[C@H](O)[C@H](C)NC(=O)c1ccc(CCCCCCC)cc1	inactive	inactive	–
CCCCCCCCCCCCCC[C@@H](O)[C@@H](C)NC(=O)CCCCCCC	inactive	inactive	–
CCCCCCCCCCCC/C=C/[C@@H](O)[C@@H](C)NC(=O)c1ccc(OCCCCCOCOC)cc1	–	–	inhibition (Neutral ceramidase): inactive; inhibition [3]: inactive
CCCCCCCCCCCCCC[C@@H](O)[C@H](C)NC(=O)c1ccc(CCCCCCC)cc1	inactive	inactive	–
CCCCCCCCCCCC/C=C/[C@@H](O)[C@@H](C)NC(=O)c1ccc(OCCCCCCCOCOC)cc1	–	–	inhibition (Neutral ceramidase): inactive; inhibition [3]: inactive
CCCCCCCCCCCC/C=C/[C@@H](O)[C@@H](C)NC(=O)c1ccc(CCC)cc1	–	–	inhibition (Neutral ceramidase): inactive; inhibition [3]: inactive
CCCCCCCCCCCC/C=C/[C@@H](O)[C@@H](C)NC(=O)c1ccc(OCCCCCC)cc1	–	–	inhibition (Neutral ceramidase): inactive; inhibition [3]: inactive
CCCCCCCCCCCC/C=C/[C@@H](O)[C@H](C)NC(=O)C(C)(C)C	inactive	inactive	–
CCCCCCCCCCCC/C=C/[C@H](O)[C@@H](C)NC(=O)C(C)(C)C	inactive	inactive	–
CCCCCCCCCCCC/C=C/[C@@H](O)[C@@H](C)NC(=O)CBr	inactive	inactive	–
CCCCCCCCCCCC/C=C/[C@@H](O)[C@@H](C)NC(=O)c1ccc(CCCCCC)cc1	–	–	inhibition (Neutral ceramidase): inactive; inhibition [3]: inactive
CCCCCCCCCCCC/C=C/[C@@H](O)[C@@H](C)NC(=O)CCCCCCC	–	–	inhibition [4]: inactive; inhibition [5]: inactive
CCCCCCCCCCCC/C=C/[C@H](O)[C@H](C)NC(=O)CCCCCCC	inactive	inactive	–
CCCCCCCCCCCC/C=C/[C@@H](O)[C@@H](C)NC(=O)c1ccc(CCCCC)cc1	–	–	inhibition (Neutral ceramidase): inactive; inhibition [3]: inactive
CCCCCCCCCCCC/C=C/[C@@H](O)[C@@H](C)NC(=O)c1ccc(OCCCCC)cc1	–	–	inhibition (Neutral ceramidase): inactive; inhibition [3]: inactive

SMILES	inhibition [1]	inhibition [2]	other results
CCCCCCCCCCCC/C=C/[C@@H](O)[C@@H](C)NC(=O)c1ccc(OCCCCCCC)cc1	–	–	inhibition (Neutral ceramidase): inactive; inhibition [3]: inactive
CCCCCCCCCCCC/C=C/[C@@H](O)[C@H](C)NC(=O)c1ccc(CCCCCCC)cc1	inactive	inactive	–
CCCCCCCCCCCC/C=C/[C@H](O)[C@H](C)NC(=O)CBr	inactive	inactive	–
CCCCCCCCCCCC/C=C/[C@@H](O)[C@@H](C)NC(=O)c1ccc(C(C)(C)C)cc1	–	–	inhibition (Neutral ceramidase): inactive; inhibition [3]: inactive
CCCCCCCCCCCC/C=C/[C@@H](O)[C@@H](C)NC(=O)C(C)(C)C	inactive	inactive	–
CCCCCCCCCCCC/C=C/[C@@H](O)[C@H](C)NC(=O)CBr	inactive	inactive	–
CCCCCCCCCCCC/C=C/[C@@H](O)[C@H](C)NC(=O)CCCCCCC	inactive	inactive	–
CCCCCCCCCCCC/C=C/[C@@H](O)[C@@H](C)NC(=O)c1ccc(OCCOCCOC)cc1	–	–	inhibition (Neutral ceramidase): inactive; inhibition [3]: inactive
CCCCCCCCCCCC/C=C/[C@@H](O)[C@@H](C)NC(=O)c1ccc(CC)cc1	–	–	inhibition (Neutral ceramidase): inactive; inhibition [3]: inactive
CCCCCCCCCCCCCC[C@H](O)[C@@H](C)NC(=O)c1ccc(CCCCCCC)cc1	inactive	inactive	–
CCCCCCCCCCCCCC[C@@H](O)[C@@H](C)NC(=O)c1ccc(CCCCCCC)cc1	inactive	inactive	–
CCCCCCCCCCCC/C=C/[C@H](O)[C@H](C)NC(=O)C(C)(C)C	inactive	inactive	–
CCCCCCCCCCCC/C=C/[C@H](O)[C@@H](C)NC(=O)CCCCCCC	inactive	inactive	–
CCCCCCCCCCCC/C=C/[C@@H](O)[C@@H](C)NC(=O)c1ccc(OCCOCOC)cc1	–	–	inhibition (Neutral ceramidase): inactive; inhibition [3]: inactive
CCCCCCCCCCCC/C=C/[C@H](O)[C@@H](C)NC(=O)c1ccc(CCCCCCC)cc1	inactive	inactive	–
CCCCCCCCCCCC/C=C/[C@@H](O)[C@@H](C)NC(=O)c1ccccc1	–	–	inhibition (Neutral ceramidase): inactive; inhibition [3]: inactive
CCCCCCCCCCCC/C=C/[C@@H](O)[C@@H](C)NC(=O)c1ccc(OCOC)cc1	–	–	inhibition (Neutral ceramidase): inactive; inhibition [3]: inactive

Now from value to molecule, other results behind:

inhibition [1]	inhibition [2]	SMILES	other results
inactive	inactive	CCCCCCCCCCCCCC[C@H](O)[C@H](C)N	–
inactive	inactive	CCCCCCCCCCCCCC[C@H](O)[C@@H](C)N	–
inactive	inactive	CCCCCCCCCCCC/C=C/[C@@H](O)[C@H](C)N	–
inactive	inactive	CCCCCCCCCCCCCC[C@H](O)[C@@H](C)NC(=O)C(C)(C)C	–
inactive	inactive	CCCCCCCCCCCC/C=C/[C@H](O)[C@H](C)N	–
inactive	inactive	CCCCCCCCCCCCCC[C@H](O)[C@H](C)NC(=O)C(C)(C)C	–
inactive	inactive	CCCCCCCCCCCC/C=C/[C@H](O)[C@@H](C)N	–
inactive	inactive	CCCCCCCCCCCCCC[C@@H](O)[C@H](C)NC(=O)CBr	–
inactive	inactive	CCCCCCCCCCCCCC[C@@H](O)[C@H](C)NC(=O)C(C)(C)C	–
inactive	inactive	CCCCCCCCCCCCCC[C@@H](O)[C@@H](C)NC(=O)C(C)(C)C	–
inactive	inactive	CCCCCCCCCCCCCC[C@H](O)[C@@H](C)NC(=O)CCCCCCC	–
inactive	inactive	CCCCCCCCCCCCCC[C@H](O)[C@@H](C)NC(=O)CBr	–
inactive	inactive	CCCCCCCCCCCCCC[C@@H](O)[C@H](C)NC(=O)CCCCCCC	–
inactive	inactive	CCCCCCCCCCCCCC[C@H](O)[C@H](C)NC(=O)CCCCCCC	–
inactive	inactive	CCCCCCCCCCCCCC[C@H](O)[C@H](C)NC(=O)CBr	–
inactive	inactive	CCCCCCCCCCCC/C=C/[C@@H](O)[C@@H](C)N	–
inactive	inactive	CCCCCCCCCCCCCC[C@@H](O)[C@H](C)N	–
inactive	inactive	CCCCCCCCCCCCCC[C@@H](O)[C@@H](C)N	–
inactive	inactive	CCCCCCCCCCCCCC[C@@H](O)[C@@H](C)NC(=O)CBr	–
